Data published in ChEMBL document CHEMBL1152506, “Characterization and synthetic application of a novel beta1,3-galactosyltransferase from Escherichia coli O55:H7” (Bioorg Med Chem, 2009).
Calls of active or inactive are those of the source. The rule behind the calls is not given here.

Experiments:
[1] = target: T1, Putative glycosyltransferase (Escherichia coli O55:H7) (UniProt B1B4J9); experiment: Activity of Escherichia coli O55:H7 glycosyltransferase WbgO relative to GlcNAc
T1 sequence (whole entry): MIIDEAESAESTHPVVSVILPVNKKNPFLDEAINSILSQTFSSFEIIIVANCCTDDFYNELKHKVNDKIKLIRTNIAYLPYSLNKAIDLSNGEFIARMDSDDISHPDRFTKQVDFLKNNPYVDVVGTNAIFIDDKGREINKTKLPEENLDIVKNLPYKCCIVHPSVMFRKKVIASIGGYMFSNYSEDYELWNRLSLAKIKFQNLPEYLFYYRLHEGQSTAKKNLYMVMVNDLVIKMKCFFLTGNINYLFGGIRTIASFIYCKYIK
In short: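 GST-fused WbgO made in E. coli BL21(DE3) and purified on glutathione resin. Assayed in 50 µL of 50 mM HEPES pH 7.0 with 5 mM MnCl2, 0.3 mM UDP-Gal plus UDP-[6-3H]Gal (10,000 cpm), 2 mM acceptor and 4 µg enzyme, 37 °C for 1 h. Control omitted the acceptor. Incorporated 3H was read by liquid scintillation counting and expressed relative to GlcNAc.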

[2] = target: T1, Putative glycosyltransferase (Escherichia coli O55:H7); experiment: Activity of Escherichia coli O55:H7 glycosyltransferase WbgO
In short: (§1)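 Apparent kinetics for purified GST-WbgO, using the radioactive UDP-[6-3H]Gal transfer assay with scintillation counting. The acceptor (GlcNAc, GalNAc or lacto-N-triose) was varied at 0.1, 0.2, 0.5, 1 and 2 mM with UDP-Gal fixed at 1 mM. UDP-Gal was varied at 0.1–2 mM with 20 mM GlcNAc. Base buffer was HEPES pH 7.0 with 5 mM MnCl2.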

[3] = substrate: CC(=O)N[C@@H]1[C@@H](O)[C@@H](O)[C@@H](CO)O[C@H]1O; experiment: (§2) Ratio of Kcat to Km for Escherichia coli O55:H7 glycosyltransferase WbgO by Lineweaver-Burke analysis; in short: as §1
[4] = substrate: CC(=O)N[C@H]1[C@H](O[C@H]2[C@@H](O)[C@@H](CO)O[C@@H](O[C@H]3[C@H](O)[C@@H](O)[C@H](O)O[C@@H]3CO)[C@@H]2O)O[C@H](CO)[C@@H](O)[C@@H]1O[C@@H]1O[C@H](CO)[C@H](O)[C@H](O)[C@H]1O; experiment: as §2; in short: as §1
[5] = substrate: CC(=O)N[C@@H]1[C@@H](O)[C@H](O)[C@@H](CO)O[C@H]1O; experiment: as §2; in short: as §1
[6] = substrate: CC(=O)N[C@@H]1[C@@H](O)[C@@H](O)[C@@H](CO)O[C@H]1O; experiment: (§3) Activity of Escherichia coli O55:H7 glycosyltransferase WbgO by Lineweaver-Burke analysis; in short: as §1
[7] = substrate: CC(=O)N[C@H]1[C@H](O[C@H]2[C@@H](O)[C@@H](CO)O[C@@H](O[C@H]3[C@H](O)[C@@H](O)[C@H](O)O[C@@H]3CO)[C@@H]2O)O[C@H](CO)[C@@H](O)[C@@H]1O[C@@H]1O[C@H](CO)[C@H](O)[C@H](O)[C@H]1O; experiment: as §3; in short: as §1
[8] = substrate: CC(=O)N[C@@H]1[C@@H](O)[C@H](O)[C@@H](CO)O[C@H]1O; experiment: as §3; in short: as §1

**Q.** `CC(=O)N[C@H]1[C@H](Oc2ccc([N+](=O)[O-])cc2)O[C@H](CO)[C@@H](O)[C@@H]1O` was tested. Which Activity [1] did it give?
**A.** The Activity was 73%.

**Q.** How did the Activity [1] turn out when `CC(=O)N[C@@H]1[C@@H](O)[C@H](O)[C@@H](CO)O[C@H]1O` was run?
**A.** Its Activity is 100%.

**Q.** And the Activity [2]?
**A.** The Activity was “Active”.

**Q.** What does the source list for `CC(=O)N[C@@H]1[C@@H](O)[C@@H](O)[C@@H](CO)O[C@H]1O`?
**A.** Activity [1]: 43%; Activity [2]: Active

**Q.** How did the Activity [1] turn out when `CC(=O)N[C@H]1[C@H](O[C@H]2[C@@H](O)[C@@H](CO)O[C@@H](O[C@H]3[C@H](O)[C@@H](O)[C@H](O)O[C@@H]3CO)[C@@H]2O)O[C@H](CO)[C@H](O)[C@@H]1O` was run?
**A.** The Activity was 16%.

B1: Putative glycosyltransferase (Escherichia coli O55:H7), B1B4J9 (protein)
chain: T1 sequence (whole entry)
**Q.** Which kcat/Km [3] does the source give for B1 here?
**A.** Its kcat/Km is 87.2 M⁻¹ s⁻¹.

**Q.** And the kcat/Km [4]?
**A.** Its kcat/Km is 278 M⁻¹ s⁻¹.

**Q.** What about the kcat/Km [5] of the same molecule?
**A.** The kcat/Km was 132 M⁻¹ s⁻¹.

**Q.** What about the Km [6] of the same molecule?
**A.** The Km was 327 µM.

**Q.** And the Vmax [6]?
**A.** The Vmax was 120 pmol/min.

**Q.** What about the kcat [6] of the same molecule?
**A.** Its kcat is 0.0285 s⁻¹.

**Q.** And the Km [7]?
**A.** Its Km is 55 µM.

**Q.** What about the Vmax [7] of the same molecule?
**A.** Its Vmax is 176 pmol/min.

**Q.** And the kcat [7]?
**A.** Its kcat is 0.0417 s⁻¹.

**Q.** What about the Km [8] of the same molecule?
**A.** Its Km is 323 µM.

**Q.** What about the Vmax [8] of the same molecule?
**A.** The Vmax was 179 pmol/min.

**Q.** What about the kcat [8] of the same molecule?
**A.** Its kcat is 0.0425 s⁻¹.
